The values that follow come from the EternaBench riboswitch data.

The series relates to MS2 coat protein. The series can be described thus: apparent Kd, MS2 coat protein; higher = weaker binding; RNA-MaP array; FMN 200 µM where present. Put shortly:
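Designs were transcribed by stalled E. coli RNA polymerase on Illumina sequencing-chip clusters. They were titrated with SNAP-549-labelled MS2 coat protein from 0.7 or 1.5 nM, doubling to 3 µM, without and then with constant ligand. Buffer: 100 mM Tris-HCl pH 7.5, 80 mM KCl, 4 mM MgCl2, BSA, DTT, yeast tRNA, Tween-20. Green signal was normalised to red-channel RNA signal and control-cluster median Fmax. Apparent Kd is the median of filtered per-cluster binding-curve fits.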

Setting [1] is: designed as: OFF switch for flavin mononucleotide, no ligand.
Setting [2] is: ligand present: flavin mononucleotide, designed as: OFF switch for flavin mononucleotide.
Setting [3] is: designed as: ON switch for flavin mononucleotide, no ligand.
Setting [4] is: ligand present: flavin mononucleotide, designed as: ON switch for flavin mononucleotide.

With “UCGGCCGCCGUGAGGAUAUGCCCGCGCGCCCGCGGGCAGAAGGCACAUGAGGAUCACCCAUGUCCCGCGGCAUU”, the apparent Kd (usually a dissociation constant that holds for the conditions of the assay) under setting [1] came out at 16.2 nM and the “apparent Kd” value under setting [2] amounted to 35.1 nM.

Turning to “GGGAGUGAAGGAUAUACAUGAGGAUCACCCAUGUGGGAGGAGAGAGGUGAGGAGGCUGGUAGAAGGUCAGGAUG”, the “apparent Kd” value under setting [1] was determined as 60.2 nM and the “apparent Kd” value under setting [2] stood at 51.2 nM.

Regarding “GGGUACAUCGGAGGAUAUCAUGUAAAUACAUGAGGAUCACCCAUGUCGAUGGAGAGAUCGGAGAUUGAGAAGGCCGAUGUACCG”, the “apparent Kd” value by setting is: under setting [3], 97.4 nM; under setting [4], 41 nM.

“AAGGAUCGAGGAUAUACAUAGAUACAGAUACAUGUAUACGUACAUGAGGAUCACCCAUGUAGAAGGCGAUCAUA”: the “apparent Kd” value under setting [1] worked out at 37.1 nM and the “apparent Kd” value under setting [2] stood at 214 nM.

Consider “CAUUGGUAAGGAUAUGAAUCGAUCUCAGAAAUGAGAUCGAUUCAGAAGGUACAUGAGGAUCACCCAUGUUGAUG”, for which the “apparent Kd” value by setting is: under setting [1], 27.8 nM; under setting [2], 72.9 nM.

For the sequence “UUUUAACAUGAGGAUCACCCAUGUGAGGAUAUCGAAAUUUAUAUUAAUAUUUAUAAUACGAGAAGGCACAUUUU”, the “apparent Kd” value came to 85 nM under setting [1] and 90.6 nM under setting [2].

For “CGCACUAUACAUGAGGAUCACCCAUGUUAAUAUGAGGUAGUCAGAAGGCAUUGUAUGAGAUAUUAUGAGGAUAUGAUUAGUGCG”, the “apparent Kd” value reads like this: under setting [3], 226 nM; under setting [4], 41.4 nM.

As to “UGGUGAAGUGUAGGAUAUGGAGAUGGGUUUUGGCCAGAAGGACAUGAGGAUCACCCAUGUGGUAGAGGGUUGGUGGUAGCUCCU”, the “apparent Kd” value under setting [1] was 36.2 nM and the “apparent Kd” value under setting [2] was determined as 31.7 nM.

“UGUUACUAGUAAGGAUAUACUUGCGAUUAGCUUGUAGAAGGUACAGUCUUUUGUAUAACAUGUUUACAUGAGGAUCACCCAUGU”: the “apparent Kd” value under setting [3] was determined as 10.7 nM and the “apparent Kd” value under setting [4] turned out to be 8.69 nM.

Consider “UCCUCGAUGUAGAAGGCCGCGUCCGGCUCACGCGGAGGAUAUACAUGAGGAUCACCCAUGUGUCUGUGGCUAAUAUGGUACGGA”, for which the “apparent Kd” value amounted to 120 nM under setting [1] and 14.4 nM under setting [2].

As to “AUUAAUUUGUAGAAGGACGACUAUUAAUAUUUCGUAGGAUAUACUAUUUACAUGAGGAUCACCCAUGUUUAAAUGGAACAAUGU”, the “apparent Kd” value reads like this: under setting [1], 8.1 nM; under setting [2], 11.8 nM.

On to “CCAUUUCUGUAAGGAUAUAUAAACAUGACGAUACAUGAGGAUCACCCAUGUGUAGAAGGUACAAAUACAUAUAAUGCAAUGUUC”, for which the “apparent Kd” value under setting [1] was found to be 14.8 nM and the “apparent Kd” value under setting [2] worked out at 13 nM.

Take “UUGCGCUGUCGAGAGGAUAUGCGGUGUUGGACAUGAGGAUCACCCAUGUUUGCGAUAGCUUUACGGUAGAAGGCUCUUCAGCUGC”: the “apparent Kd” value is, setting by setting: under setting [3], 63.9 nM; under setting [4], 35.9 nM.

As to “GCUAUCGGGUGAGGAUAUAUAAUUGUGAUUAAAAUAGAAGGCAUCUCAGAAGACAUGAGGAUCACCCAUGUAGUUAAGAUGGCA”, the “apparent Kd” value reads like this: under setting [3], 23.8 nM; under setting [4], 20.1 nM.

Turning to “AAAUCAGCAGGAUAUGCGAUGUUAUGCUAGAUAGCGGGACCACAUGAGGAUCACCCAUGUAGAAGGGCUAGAUA”, the “apparent Kd” value runs as follows: under setting [1], 34.9 nM; under setting [2], 16.8 nM.

As for “GCGAGUACGAGAGGAUAUUGACAUGAGGAUCACCCAUGUAUUUGGGAGUGUUCACUGAAUUCUUACGAGAAGGCUCGUACACGC”, the “apparent Kd” value runs as follows: under setting [1], 244 nM; under setting [2], 252 nM.

As for “GGGCUCGGAGGAUAUACAUGAGGAUCACCCAUGUACUCGGGCUCUAUUGGGCUCGGGUGUAGAAGGUCGGGCUC”, the “apparent Kd” value under setting [1] was 14.9 nM and the “apparent Kd” value under setting [2] was found to be 14.6 nM.

For “AGCGGCGCGGACCACCGCAAAACCAGAAGGACAUGAGGAUCACCCAUGUAACAAAACAGGGCGGUGUAGGAUAUGGCAGACCCA”, the “apparent Kd” value reads like this: under setting [1], 10.8 nM; under setting [2], 9.16 nM.

Consider “AGAAAUAAAAGAGAGGAUAUCCAAAAGAAAACAUGAGGAUCACCCAUGUAAAAGAAAAUAAAAUGGGAGAAGGCUCAAAAUAAAGA”, for which the “apparent Kd” value reads like this: under setting [3], 115 nM; under setting [4], 22.6 nM.

For “GUAUCUUACCAAGGAUAUUUAAGAUUAGUGUAGACAUGAGGAUCACCCAUGUGGCCUUAGUCACGGGAGAAGGUGGUUUGAUAC”, the “apparent Kd” value under setting [3] was determined as 312 nM and the “apparent Kd” value under setting [4] is 70.9 nM.

For the sequence “GCCCAGCUAGGAUAUCGCACUGCAGACAUGAGGAUCACCCAUGUGAUGAGGUCUGAAUCCCGAGAAGGAGCAUGGA”, the “apparent Kd” value by setting is: under setting [1], 17.8 nM; under setting [2], 41.7 nM.

“AGAUGACAAUGUCAUCUUCAACGGACAUGAGGAUCACCCAUGUAGGAUAUGCUACUCAAAGAGUAGCAGAAGGACAUGUGUCUU”: the “apparent Kd” value under setting [1] is 23.1 nM and the “apparent Kd” value under setting [2] stood at 85.2 nM.

“UUGGACGCCGUAGGAUAUGUAGGAUAUUCCUACAUGAGGAUCACCCAUGUUGACAUGGAAGAAGGACAGAAGGACGAUGUCCAU”: the “apparent Kd” value under setting [3] is 277 nM and the “apparent Kd” value under setting [4] turned out to be 4.78 nM.

On to “UCUACAUAAAUUCAUCAAUACAGAAAGGAUAUGAGAUACAUGAGGAUCACCCAUGUGCAUGUGAAUUAGAAGGUUCAAUUAACU”, for which the “apparent Kd” value amounted to 14.4 nM under setting [1] and 11.1 nM under setting [2].

For “AUUCUUGGGCAAGGAUAUCCUGUGCGGUUCCGGCUCGUGUCUGUCACAUGAGGAUCACCCAUGUGGGAGAAGGUGCCUGCGGUC”, the “apparent Kd” value under setting [1] is 6.86 nM and the “apparent Kd” value under setting [2] amounted to 7.2 nM.

On to “UGUCCGAGCAGAGGAUAUUACAUGAGGAUCACCCAUGUAUGAACCAAUAGCUGGAAACAGCAAUGUAAGAAGGCUGCUCCGACA”, for which the “apparent Kd” value worked out at 12.2 nM under setting [1] and 155 nM under setting [2].

Turning to “AAAAAUCGAGGAUAUACAUGAGGAUCACCCAUGUGGGACCAAGAAAACACAAAAGAAAGUAGAAGGCGAUAAAA”, the “apparent Kd” value reads like this: under setting [1], 29.2 nM; under setting [2], 113 nM.

For “GUCAGCUCGUUAGGAUAUACAACACUGCUUCGGCAGUGUAUUAAGAUCACAUGAGGAUCACCCAUGUAGAAGGCACGAGCUGAU”, the “apparent Kd” value by setting is: under setting [1], 8.16 nM; under setting [2], 29.5 nM.

Take “ACAGGUUAAGGAUAUACAUGAGGAUCACCCAUGUCGAGUAUCUUGUCAUGCCGCCCAUGUAGAAGGUAACAUGG”: the “apparent Kd” value is, setting by setting: under setting [1], 13.5 nM; under setting [2], 17 nM.

Take “UCCUUGUCCUGAGGAUAUCCGUGGUUACCGAAAGGAGAAGGCAGGACAUGAGGAUCACCCAUGUACCCAGAAAACGUGCAGAGU”: the “apparent Kd” value by setting is: under setting [1], 125 nM; under setting [2], 381 nM.

On to “AGAUUUGUACAUGAGGAUCACCCAUGUUAAUAGGUGGUUGUCAGAAGGCAUUAUUAGAGUUUUAAUGAGGAUAUGAAUUUACAA”, for which the “apparent Kd” value under setting [4] is 541 nM.

For the sequence “UCAGUAGAGUCAGGAUAUACGAAAGUAGAUCCUUACAUGAGGAUCACCCAUGUAGAAGGGACUCUACUGUAAGUCGGAAACGAC”, the “apparent Kd” value is, setting by setting: under setting [1], 14.1 nM; under setting [2], 69.1 nM.

“UCGAUGCUAGGAUAUACUAAUACAACUACUGUAGUGUCUUCACAUGAGGAUCACCCAUGUAGAAGGAGCAUAUA”: the “apparent Kd” value by setting is: under setting [1], 26.3 nM; under setting [2], 20.3 nM.

As for “AUCAGCUCGUCAGGAUAUACGUCACUCCGUCAGCAGUGUGGUAAGAUCACAUGAGGAUCACCCAUGUAGAAGGGACGAGCUGAU”, the “apparent Kd” value by setting is: under setting [1], 29.5 nM; under setting [2], 253 nM.

Turning to “UGAAUGUGAGGAUAUGGUGAGUAGUGCCAGAGCGCUGCUCACCAGAAGGCACAUGAGGAUCACCCAUGUACUUG”, the “apparent Kd” value by setting is: under setting [1], 64.3 nM; under setting [2], 179 nM.

On to “CCCACGUCAGGAUAUCCAAAGGUCCGAAAUAACGGUACUUUGGAGAAGGGACAUGAGGAUCACCCAUGUCCUCG”, for which the “apparent Kd” value is 18.9 nM under setting [1] and 28.8 nM under setting [2].

For “GAAAACAUAGGAUAUACAUGAGGAUCACCCAUGUUAAAAUAAAGAAAGGGAGAAAUAAGUAGAAGGAUGAAAAA”, the “apparent Kd” value is, setting by setting: under setting [1], 33.8 nM; under setting [2], 34.2 nM.

Take “AUGUAGGUAGGAUAUGCAUAGAUAUACAUUCAUGUGGAUUUACAUGAGGAUCACCCAUGUAGAAGGACCUAAAA”: the “apparent Kd” value reads like this: under setting [1], 34.1 nM; under setting [2], 107 nM.

With “GUUAAUUAGUGAGGAUAUACAUAAUUUAAUACUGUAGAAGGCACAAUCCUCAAGACAUGAGGAUCACCCAUGUGAUAAUAAGCU”, the “apparent Kd” value came to 34.9 nM under setting [1] and 174 nM under setting [2].

With “ACCUAGACUAGGCCCACGGCAUCACAGGAUAUGCCGAUCACAUGAGGAUCACCCAUGUCAACUCCGCAGAAGGGUGAUAUCGUG”, the “apparent Kd” value stood at 179 nM under setting [3] and 14.1 nM under setting [4].

On to “UCAUAAAAGAUCCUAUUUAUCUACAUGAGGAUCACCCAUGUGCAGGAUAUGCUAUAUUUAAUAAAGCAGAAGGGCAAUAACCGC”, for which the “apparent Kd” value stood at 127 nM under setting [1] and 309 nM under setting [2].

Consider “ACGUUUUUUGAGGAUAUGCGAUAGUUUUAUAUCGUAGAAGGCGAUACAUGAGGAUCACCCAUGUUUAUGGGCAU”, for which the “apparent Kd” value runs as follows: under setting [1], 167 nM; under setting [2], 197 nM.

As for “AAUUAAUUAAUUAAUUCCUGCAUACAUGAGGAUCACCCAUGUAAGGAUAUCGUCAGGAAUACUGACGAGAAGGUACAUAGCAGG”, the “apparent Kd” value worked out at 15.7 nM under setting [1] and 21.6 nM under setting [2].

In the case of “GCACUUAGAGUUGAACCGUUACUAACAUGAGGAUCACCCAUGUAGGAUAUGCUAAUAGUAUUGAAGCAGAAGGACACUAAGUGC”, the “apparent Kd” value is, setting by setting: under setting [1], 5.46 nM; under setting [2], 5.88 nM.

For “UUUAUAUUCAGAGGAUAUUAAUGUAGUAUAACAUAAGAAGGCUGUUUGUUUUGUAAAGUAAUUCUACAUGAGGAUCACCCAUGU”, the “apparent Kd” value stood at 21.4 nM under setting [3] and 16.2 nM under setting [4].

For “GGUUGACAUGAGGAUCACCCAUGUGAGGAUAUCGGCUGGUACGUGUUGGCUGGCAUCUCGAGAAGGCACAUAGG”, the “apparent Kd” value stood at 170 nM under setting [1] and 58.4 nM under setting [2].

For the sequence “CAUUAAUUCAUUAUAGUUAUUAUACAGGAUAUGUUACAUGAGGAUCACCCAUGUAUUCAUGGUAAACAGAAGGGUAAUUCAAGU”, the “apparent Kd” value is, setting by setting: under setting [1], 24.9 nM; under setting [2], 22.6 nM.

Regarding “CUGGUGUCAGGAUAUGCAUAGCAGUGACCGGAACCCGGUCAGCAGAAGGGACAUGAGGAUCACCCAUGUUAAUA”, the “apparent Kd” value by setting is: under setting [1], 24.2 nM; under setting [2], 57.7 nM.
